Measured values reported in publication PMC10751876 (Current research in chemical biology, 2023).

How the values were obtained:
hBRD4 [1] = biological target: T1, hBRD4 (Homo sapiens, UniProt O60885); assay: SPR binding to hBRD4; details: for Rmax: hBRD4, SPR fit, (locked) = as printed
TbBdf2 [2] = biological target: T2, TbBdf2 (Trypanosoma brucei brucei, UniProt Q38AM1); assay: SPR binding to TbBdf2; set-up: species or system T. brucei; details: for Rmax: SPR fit, (locked) = as printed; for Kd: read-out: SPR KD, duplicate, standard error
T2 sequence (Q38AM1 9-123): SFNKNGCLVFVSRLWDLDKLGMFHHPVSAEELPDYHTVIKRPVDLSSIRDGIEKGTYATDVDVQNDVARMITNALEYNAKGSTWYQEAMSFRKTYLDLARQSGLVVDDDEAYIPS
In short: (§1)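 Purified His6-tagged bromodomain protein was labelled with DBCO-PEG4-NHS ester (3-fold molar excess, 2 h, room temperature), quenched with ethanolamine, and coupled to an azide chip at pH 4.0 (~6000 RU). Run in duplicate, standard error.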

TbBdf3 [3] = biological target: T3, TbBdf3 (Trypanosoma brucei brucei, UniProt Q383S2); assay: SPR binding to TbBdf3; set-up: species or system T. brucei; details: for Rmax: TbBdf3, SPR fit, (locked) = as printed
T3 sequence (Q383S2 1-221): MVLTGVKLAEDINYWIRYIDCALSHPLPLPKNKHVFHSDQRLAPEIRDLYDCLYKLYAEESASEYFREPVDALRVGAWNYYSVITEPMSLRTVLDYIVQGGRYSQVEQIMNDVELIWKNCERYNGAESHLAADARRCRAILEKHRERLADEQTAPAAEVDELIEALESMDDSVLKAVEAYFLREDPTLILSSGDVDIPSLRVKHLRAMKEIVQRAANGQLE
In short: as §1

hBRD4 [4] = biological target: T1, hBRD4; assay: ITC binding to hBRD4
TbBdf2 [5] = biological target: T2, TbBdf2; assay: ITC binding to TbBdf2; set-up: species or system T. brucei; details: 15 °C; n set to 1.0; single experiment, error of the fit
In short: (§2)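 ITC at 15 °C. His6-tagged bromodomain protein was dialysed against 20 mM HEPES pH 7.5, 150 mM NaCl, 0.5 mM TCEP, 1% DMSO. Typically 2.0 mM protein was injected in 2–3 μL increments into 200 μM ligand in the cell. Baseline-corrected isotherms were fitted. Each titration was run at least twice; reported values come from single experiments with fit error.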

TbBdf3 [6] = biological target: T3, TbBdf3; assay: ITC binding to TbBdf3; set-up: species or system T. brucei
In short: as §2

[7] = system: EP1/GFP reporter parasites; assay: EP1/GFP reporter flow cytometry in bloodstream parasites; assay type: cell-based, T. brucei; details: for EP1/GFP mean fluorescence intensity: 3 days
In short: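 Bloodstream Lister 427 L224 T. brucei (VSG3/BES7-NeoR, VSG2/BES1-PuroR) carrying an EP1/GFP reporter construct, grown in HMI-9 at 37 °C, 5% CO2. Parasites were treated 2 or 3 days, with DMSO as vehicle control. GFP mean fluorescence intensity was read by flow cytometry. Three biological replicates, SD shown; two-tailed unpaired t-test against DMSO.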

[8] = system: bloodstream T. brucei parasites; assay: Growth inhibition of bloodstream parasites; assay type: cell-based; details: Trypanosoma brucei, 48 h, read-out: GEC50 growth inhibition
In short: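 Lister 427 L224 bloodstream parasites were plated at 10,000 cells/ml in HMI-9 across a compound concentration series and grown 48 h at 37 °C, 5% CO2. Cells were then stained with 5 μM Sytox Orange for 15 min at 37 °C and counted by fixed-volume flow cytometry in a live/Sytox-negative gate. Dose-response metrics came from growth-rate-inhibition analysis (GRMetric).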

T. brucei parasites = assay: Percent of live cells by forward and side scatter gating; assay type: cell-based; details: flow cytometry live gate
In short: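 Lister 427 L224 bloodstream parasites were cultured in HMI-9 at 37 °C, 5% CO2 and treated 48 h or 72 h at set concentrations, with DMSO controls. Viability is the percentage of cells falling in a live gate set on forward and side scatter by flow cytometry.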

[9] = Solubility at ITC ligand concentration; assay type: physicochemical; details: at 200 μM, ITC assay
[10] = system: bloodstream T. brucei parasites (procyclin protein); assay: Procyclin surface protein expression, anti-EP1 flow cytometry; assay type: cell-based; details: negative control, 3 days

| SMILES | Kd (hBRD4 [1]) [µM] | Rmax (hBRD4 [1]) | Rmax (TbBdf2 [2]) | Kd (TbBdf2 [2]) [µM] | Kd (TbBdf3 [3]) [µM] | SPR binding to TbBdf3 (TbBdf3 [3]) | Rmax (TbBdf3 [3]) | Kd (hBRD4 [4]) [µM] | TbBdf2, ITC KD (TbBdf2 [5]) | Kd (TbBdf3 [6]) [µM] | EP1/GFP mean fluorescence intensity ([7]; 5 μM) | EC50 [8] [µM] | percentage of live cells compared to DMSO controls (T. brucei parasites) | hBRD4, ITC KD (hBRD4 [4]; 15 °C, n set to 1.0, single experiment, error of the fit) | EP1/GFP mean fluorescence intensity ([7]; 20 μM) | solubility [9] | fold change in EP1/GFP mean fluorescence intensity compared to DMSO ([7]; 20 μM) [fold] | procyclin surface expression [10] |
| --- | --- | --- | --- | --- | --- | --- | --- | --- | --- | --- | --- | --- | --- | --- | --- | --- | --- | --- |
| COc1cc2c(N[C@H](C)c3ccccn3)c(C(=O)NCCCCCCN)cnc2cc1-c1c(C)noc1C [AP-08-188, N-(6-Aminohexyl)-7-(3,5-dimethylisoxazol-4-yl)-6-methoxy-4-((R)-1-(pyridin-2-yl)ethylamino)quinoline-3-carboxamide] | 0.29 ± 0.17 | 135 ± 27 RU | 85 ± 35 RU | 45 ± 31 | 30 ± 21 | weak binding | 143 ± 51 RU | 0.68 ± 0.15 | No binding | 87 ± 21 | highest | 1.74 ± 0.044 | significantly lower | – | – | – | – | – |
| COCCOCCOCCOC(=O)c1ccc(-c2cc3ncc4[nH]c(=O)n([C@H](C)c5ccccn5)c4c3cc2OC)cc1 [AP-09-191, (R)-2-(2-(2-Methoxyethoxy)ethoxy)ethyl 4-(8-methoxy-2-oxo-1-(1-(pyridin-2-yl)ethyl)-2,3-dihydro-1H-imidazo[4,5-c]quinolin-7-yl)benzoate] | 60 ± 26 | 200 (locked) RU | 200 (locked) RU | 44 ± 31 | 56 ± 31 | – | 200 (locked) RU | – | – | 22 ± 11 | – | – | – | No binding | increased mean fluorescence intensity of GFP | – | – | – |
| COc1cc2c(cc1-c1ccc(C(=O)NCCCCCCCCNC(=O)OC(C)(C)C)cc1)ncc1[nH]c(=O)n([C@H](C)c3ccccn3)c12 [AP-09-008, (R)-tert-Butyl 8-(4-(8-methoxy-2-oxo-1-(1-(pyridin-2-yl)ethyl)-2,3-dihydro-1H-imidazo[4,5-c]quinolin-7-yl)benzamido)octylcarbamate] | 6.1 ± 3.6 | 14.2 ± 1.8 RU | 27.1 ± 1.2 RU | 1.68 ± 0.34 | 1.43 ± 0.32 | – | 36.9 ± 1.9 RU | – | – | – | strong increase | 1.27 ± 0.046 | significantly lower | – | – | insolubility | – | – |
| NCCCCCCNC(=O)c1ccccc1.O=C(O)C(F)(F)F [AP-08-190, N-(6-aminohexyl)benzamide 2,2,2-trifluoroacetate] | – | – | – | – | – | – | – | – | – | – | – | – | – | – | – | – | 1.2 | Neither DMSO nor the control compound AP-08-190 increased procyclin surface expression |
